How the values were obtained:
[1] = Volume of distribution at steady state in cynomolgus monkey at 1 mg/kg, iv; type: ADME, organism-based, Macaca fascicularis; settings: in vivo, read-out: Vdss
[2] = Chemical stability of the compound at pH 2 phosphate buffer assessed as time required for 90% hydrolytic degradation at 100 ug/ml and 40 degreeC by UPLC-UV analysis; type: physicochemical; settings: in the assay text read “10% hydrolytic degradation” for “90% hydrolytic degradation”, dose 100 µg/ml
Procedure, shortened: (§1)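 Compound diluted from acetonitrile or DMSO stock to 100 μg/mL final in 50 mM phosphate buffer, pH 2 (or pH 7), ionic strength 0.15 M NaCl, 40 °C in autosampler. Timed injections analysed by reverse-phase UPLC-UV (220 nm); pseudo-first-order kobs from ln c vs time; t50 and t90 calculated.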

[3] = Volume of distribution at steady state in dog at 1 mg/kg, iv; type: ADME, organism-based, Canis lupus familiaris; settings: in vivo, read-out: Vdss
Procedure, shortened: (§2)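 Rats and dog received 1 mg/kg intravenously, formulated in 12% w/v Captisol in water. Volume of distribution was taken at steady state from the iv plasma profile. Three animals per dosing route.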

[4] = biological target: PI3-kinase p110-alpha/p85-alpha (Homo sapiens, UniProt P42336); assay: Inhibition of human full length PI3K p110alpha/p85alpha using […] as substrate measured after 30 mins by TR-FRET assay; type: protein-complex assay
[5] = Volume of distribution at steady state in rat at 1 mg/kg, iv; type: ADME, organism-based; settings: in vivo, read-out: Vdss; procedure, shortened: as §2
[6] = Half life in dog at 1 mg/kg, iv; type: ADME, organism-based, Canis lupus familiaris; settings: in vivo
[7] = Chemical stability of the compound at pH 2 phosphate buffer assessed as time required for 50% hydrolytic degradation at 100 ug/ml and 40 degreeC by UPLC-UV analysis; type: physicochemical; settings: dose 100 µg/ml, read-out: Time (converted); procedure, shortened: as §1
[8] = Selectivity index, ratio of IC50 for inhibition of human full length PI3K p110alpha/p85alpha to IC50 for inhibition of human full length PI3K p110delta/p85alpha
[9] = Selectivity index, ratio of IC50 for inhibition of human full length PI3K p110gamma to IC50 for inhibition of human full length PI3K p110delta/p85alpha
[10] = Half life in cynomolgus monkey at 1 mg/kg, iv; type: ADME, organism-based, Macaca fascicularis; settings: in vivo
[11] = biological target: PI3K p110 beta/p85 alpha (Homo sapiens, UniProt P42338); assay: Inhibition of recombinant human full-length N-terminal His-tagged PI3K p110beta/p85alpha using […] as substrate measured after 30 mins by TR-FRET assay; type: protein-complex assay
[12] = Clearance in dog at 1 mg/kg, iv; type: ADME, organism-based, Canis lupus familiaris; settings: in vivo
[13] = Oral bioavailability in rat at 5 mg/kg; type: ADME, organism-based; settings: in vivo
[14] = biological target: Phosphatidylinositol 4,5-bisphosphate 3-kinase catalytic subunit gamma isoform (Homo sapiens, UniProt P48736); assay: Inhibition of human full length PI3K p110gamma using […] as substrate measured after 30 mins by TR-FRET assay
[15] = Selectivity index, ratio of IC50 for inhibition of recombinant human full-length N-terminal His-tagged PI3K p110beta/p85alpha to IC50 for inhibition of human full length PI3K p110delta/p85alpha
[16] = Clearance in rat at 1 mg/kg, iv; type: ADME, organism-based; settings: in vivo
[17] = Half life in rat at 1 mg/kg, iv; type: ADME, organism-based; settings: in vivo
[18] = biological target: T1, Phosphatidylinositol 4,5-bisphosphate 3-kinase catalytic subunit delta isoform (Homo sapiens, UniProt O00329); assay: Inhibition of PI3Kdelta in human whole blood assessed as reduction in anti-FCepsilonR1 mAb-stimulated basophil activation preincubated for 60 mins followed by anti-FCepsilonR1 mAb stimulation and measured after 25 mins by flow cytometry analysis; type: tissue-based
T1 sequence (O00329 whole entry): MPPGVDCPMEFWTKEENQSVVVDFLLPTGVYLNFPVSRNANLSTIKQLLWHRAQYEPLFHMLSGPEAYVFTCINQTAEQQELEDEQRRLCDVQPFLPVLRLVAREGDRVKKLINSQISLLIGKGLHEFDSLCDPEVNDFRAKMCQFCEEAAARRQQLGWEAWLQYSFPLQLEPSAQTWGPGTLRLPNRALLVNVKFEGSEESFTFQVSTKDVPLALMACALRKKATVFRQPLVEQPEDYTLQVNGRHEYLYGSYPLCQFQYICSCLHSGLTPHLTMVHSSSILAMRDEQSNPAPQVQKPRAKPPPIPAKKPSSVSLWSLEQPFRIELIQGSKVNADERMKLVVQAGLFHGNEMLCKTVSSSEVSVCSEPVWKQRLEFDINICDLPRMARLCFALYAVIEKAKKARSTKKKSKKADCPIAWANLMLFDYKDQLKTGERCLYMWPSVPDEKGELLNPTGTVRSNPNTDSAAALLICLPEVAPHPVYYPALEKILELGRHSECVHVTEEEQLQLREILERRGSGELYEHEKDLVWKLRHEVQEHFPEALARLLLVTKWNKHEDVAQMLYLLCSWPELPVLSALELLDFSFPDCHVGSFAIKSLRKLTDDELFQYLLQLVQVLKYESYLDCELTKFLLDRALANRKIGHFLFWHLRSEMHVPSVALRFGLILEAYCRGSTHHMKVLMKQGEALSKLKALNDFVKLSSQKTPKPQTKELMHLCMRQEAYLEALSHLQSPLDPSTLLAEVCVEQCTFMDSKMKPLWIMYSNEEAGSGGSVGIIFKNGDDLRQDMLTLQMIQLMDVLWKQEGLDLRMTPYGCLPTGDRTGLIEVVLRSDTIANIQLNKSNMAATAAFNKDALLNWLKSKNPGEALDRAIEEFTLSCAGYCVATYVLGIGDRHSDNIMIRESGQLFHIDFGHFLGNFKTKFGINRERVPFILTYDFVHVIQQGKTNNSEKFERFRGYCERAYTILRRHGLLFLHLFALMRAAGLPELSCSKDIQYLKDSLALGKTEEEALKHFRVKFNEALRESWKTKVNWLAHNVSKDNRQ

[19] = Clearance in cynomolgus monkey at 1 mg/kg, iv; type: ADME, organism-based, Macaca fascicularis; settings: in vivo
[20] = Drug degradation at low pH; type: physicochemical; procedure, shortened: as §1
[21] = Half life of the compound; type: physicochemical
[22] = Chemical stability of the compound under aqueous acidic condition; type: physicochemical; settings: buffer; procedure, shortened: as §1
[23] = biological target: PI3-kinase p110-delta/p85-alpha (Homo sapiens, UniProt O00329); assay: Inhibition of human full length PI3K p110delta/p85alpha using […] as substrate measured after 30 mins by TR-FRET assay; type: protein-complex assay
[24] = Drug degradation assessed as acid-mediated compound hydrolysis at 40 degreeC measured at 3 hrs; type: physicochemical; settings: read-out: Drug degradation; procedure, shortened: as §1
[25] = Chemical stability assessed as time taken for hydrolytic degradation at pH 2; type: physicochemical; settings: buffer; procedure, shortened: as §1
[26] = Thermal stability of compound assessed as half life at 40 degreeC measured over 72 hrs by HPLC analysis; type: physicochemical

Phosphatidylinositol 4,5-bisphosphate 3-kinase catalytic subunit gamma isoform, sequence (P48736 whole entry, canonical isoform): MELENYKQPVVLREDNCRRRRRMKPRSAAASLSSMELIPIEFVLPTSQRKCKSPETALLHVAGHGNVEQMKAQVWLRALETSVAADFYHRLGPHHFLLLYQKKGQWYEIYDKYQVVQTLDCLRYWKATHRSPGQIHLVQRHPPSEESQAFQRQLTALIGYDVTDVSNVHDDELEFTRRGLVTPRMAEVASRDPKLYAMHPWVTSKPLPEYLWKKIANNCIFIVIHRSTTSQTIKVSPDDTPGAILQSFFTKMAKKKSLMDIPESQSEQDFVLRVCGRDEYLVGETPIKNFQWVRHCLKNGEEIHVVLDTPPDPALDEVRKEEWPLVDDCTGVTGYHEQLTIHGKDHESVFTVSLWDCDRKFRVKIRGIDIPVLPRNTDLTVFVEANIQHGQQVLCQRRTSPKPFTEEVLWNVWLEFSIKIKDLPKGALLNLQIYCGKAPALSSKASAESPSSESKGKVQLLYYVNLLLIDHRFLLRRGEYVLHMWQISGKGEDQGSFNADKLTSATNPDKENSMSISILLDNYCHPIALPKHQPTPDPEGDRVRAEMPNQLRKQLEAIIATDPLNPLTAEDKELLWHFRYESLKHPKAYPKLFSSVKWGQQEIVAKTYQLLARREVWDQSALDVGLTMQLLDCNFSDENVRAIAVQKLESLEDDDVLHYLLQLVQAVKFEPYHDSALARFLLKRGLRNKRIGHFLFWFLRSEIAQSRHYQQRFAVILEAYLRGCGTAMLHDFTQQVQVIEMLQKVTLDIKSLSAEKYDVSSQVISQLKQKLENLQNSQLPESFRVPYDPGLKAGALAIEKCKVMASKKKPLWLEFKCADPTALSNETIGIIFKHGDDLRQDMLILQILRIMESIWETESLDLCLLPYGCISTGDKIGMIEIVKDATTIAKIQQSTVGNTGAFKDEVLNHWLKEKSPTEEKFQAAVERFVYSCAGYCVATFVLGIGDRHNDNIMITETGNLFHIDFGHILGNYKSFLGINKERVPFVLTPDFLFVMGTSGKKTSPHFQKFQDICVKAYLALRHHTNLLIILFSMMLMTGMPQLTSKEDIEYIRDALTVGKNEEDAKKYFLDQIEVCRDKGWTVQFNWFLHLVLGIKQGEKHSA
PI3-kinase p110-delta/p85-alpha, sequence (P27986 whole entry, one chain of several): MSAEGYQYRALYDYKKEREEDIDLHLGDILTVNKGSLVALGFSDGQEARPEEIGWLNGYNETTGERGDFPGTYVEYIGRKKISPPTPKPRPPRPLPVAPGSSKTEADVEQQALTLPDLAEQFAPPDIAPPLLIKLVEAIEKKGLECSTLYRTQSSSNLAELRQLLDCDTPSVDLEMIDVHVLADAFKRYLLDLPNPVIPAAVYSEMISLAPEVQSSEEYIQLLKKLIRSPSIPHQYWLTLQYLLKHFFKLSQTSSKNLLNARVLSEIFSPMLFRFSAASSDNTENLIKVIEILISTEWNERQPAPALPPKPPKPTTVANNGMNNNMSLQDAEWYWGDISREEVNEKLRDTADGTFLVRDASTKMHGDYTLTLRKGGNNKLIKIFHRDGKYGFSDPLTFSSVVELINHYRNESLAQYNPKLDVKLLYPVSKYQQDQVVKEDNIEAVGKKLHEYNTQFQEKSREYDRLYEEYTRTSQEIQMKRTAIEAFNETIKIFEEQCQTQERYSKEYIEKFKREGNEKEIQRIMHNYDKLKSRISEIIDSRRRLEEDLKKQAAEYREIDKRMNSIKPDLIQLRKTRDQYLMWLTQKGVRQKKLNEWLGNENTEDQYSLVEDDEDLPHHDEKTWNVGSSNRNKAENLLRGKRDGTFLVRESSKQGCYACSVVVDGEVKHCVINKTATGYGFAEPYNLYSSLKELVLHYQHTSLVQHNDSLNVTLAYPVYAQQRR
PI3K p110 beta/p85 alpha, sequence (P27986 whole entry): as the sequence (P27986 whole entry, one chain of several) above
PI3K p110 beta/p85 alpha, sequence (P42338 whole entry): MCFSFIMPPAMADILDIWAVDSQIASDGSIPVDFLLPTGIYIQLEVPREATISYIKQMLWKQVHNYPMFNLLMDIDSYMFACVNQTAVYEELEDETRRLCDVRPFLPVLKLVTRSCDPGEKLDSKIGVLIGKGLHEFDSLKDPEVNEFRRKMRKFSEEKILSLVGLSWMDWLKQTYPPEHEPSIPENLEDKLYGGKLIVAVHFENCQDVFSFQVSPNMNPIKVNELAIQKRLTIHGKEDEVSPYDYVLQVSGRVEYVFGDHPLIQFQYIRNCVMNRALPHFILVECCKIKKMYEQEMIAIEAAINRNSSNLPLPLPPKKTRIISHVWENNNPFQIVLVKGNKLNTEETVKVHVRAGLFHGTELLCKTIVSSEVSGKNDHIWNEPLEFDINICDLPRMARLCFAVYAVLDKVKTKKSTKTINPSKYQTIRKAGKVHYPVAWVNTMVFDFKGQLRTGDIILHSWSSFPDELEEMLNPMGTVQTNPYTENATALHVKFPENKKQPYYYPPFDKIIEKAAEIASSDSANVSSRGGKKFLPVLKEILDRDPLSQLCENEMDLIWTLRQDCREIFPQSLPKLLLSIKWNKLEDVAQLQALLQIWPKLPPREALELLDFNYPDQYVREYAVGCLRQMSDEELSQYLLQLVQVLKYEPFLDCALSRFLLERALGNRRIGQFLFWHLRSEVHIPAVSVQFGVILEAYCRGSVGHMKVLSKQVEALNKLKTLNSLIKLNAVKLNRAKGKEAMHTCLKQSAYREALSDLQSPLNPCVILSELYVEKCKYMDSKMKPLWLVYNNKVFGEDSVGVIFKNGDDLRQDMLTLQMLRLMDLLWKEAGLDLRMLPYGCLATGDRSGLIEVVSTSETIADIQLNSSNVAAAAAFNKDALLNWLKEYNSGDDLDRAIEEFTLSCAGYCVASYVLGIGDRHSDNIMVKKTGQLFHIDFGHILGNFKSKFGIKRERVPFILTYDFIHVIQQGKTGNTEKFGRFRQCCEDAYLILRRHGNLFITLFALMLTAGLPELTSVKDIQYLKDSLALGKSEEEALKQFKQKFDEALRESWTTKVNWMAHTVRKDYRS
PI3-kinase p110-alpha/p85-alpha, sequence (P27986 whole entry): as the sequence (P27986 whole entry, one chain of several) above
PI3-kinase p110-alpha/p85-alpha, sequence (P42336 whole entry): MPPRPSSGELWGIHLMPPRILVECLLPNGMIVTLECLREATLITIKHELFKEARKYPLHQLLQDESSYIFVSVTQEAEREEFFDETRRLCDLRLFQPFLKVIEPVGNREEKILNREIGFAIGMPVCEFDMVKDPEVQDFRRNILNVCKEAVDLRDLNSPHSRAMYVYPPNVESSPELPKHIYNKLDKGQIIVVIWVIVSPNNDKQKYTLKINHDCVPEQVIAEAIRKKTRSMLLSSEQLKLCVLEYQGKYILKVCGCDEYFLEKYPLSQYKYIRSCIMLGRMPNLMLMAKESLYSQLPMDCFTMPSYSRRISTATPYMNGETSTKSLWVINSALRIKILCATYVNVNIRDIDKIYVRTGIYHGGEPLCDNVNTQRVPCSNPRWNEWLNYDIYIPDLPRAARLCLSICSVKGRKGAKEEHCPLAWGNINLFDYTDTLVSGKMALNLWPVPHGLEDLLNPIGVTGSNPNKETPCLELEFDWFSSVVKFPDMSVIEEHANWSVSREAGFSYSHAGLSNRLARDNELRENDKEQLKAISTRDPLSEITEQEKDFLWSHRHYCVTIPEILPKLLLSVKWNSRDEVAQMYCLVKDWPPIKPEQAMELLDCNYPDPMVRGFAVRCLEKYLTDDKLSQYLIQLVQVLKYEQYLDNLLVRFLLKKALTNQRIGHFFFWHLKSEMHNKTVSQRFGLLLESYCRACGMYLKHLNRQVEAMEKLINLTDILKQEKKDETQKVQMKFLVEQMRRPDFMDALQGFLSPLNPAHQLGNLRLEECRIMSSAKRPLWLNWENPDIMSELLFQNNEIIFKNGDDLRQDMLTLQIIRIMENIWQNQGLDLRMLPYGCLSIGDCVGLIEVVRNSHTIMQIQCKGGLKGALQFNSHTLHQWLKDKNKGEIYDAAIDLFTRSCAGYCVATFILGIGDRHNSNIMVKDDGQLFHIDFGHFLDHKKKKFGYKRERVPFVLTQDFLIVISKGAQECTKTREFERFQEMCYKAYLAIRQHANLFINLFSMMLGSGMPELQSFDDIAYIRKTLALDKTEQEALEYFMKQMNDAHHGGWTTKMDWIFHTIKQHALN

Row | SMILES | Time [2] [h] | IC50 [4] [nM] | half-life at 100 ug/ml [7] [h] | IC50 [11] [nM] | IC50 [14] [nM] | EC50 [18] [nM] | IC50 [23] [nM] | also measured
1 | C[C@H](Nc1nc(N)nc(N)c1C#N)c1nc2cccc(Cl)c2c(=O)n1-c1cccnc1 | 0.2 | 1030 | 2.7 | 100 | 72 | 0.9 |  | Vd [1]: 0.5 L/kg; Vd [3]: 0.9 L/kg; Vd [5]: 1.9 L/kg; half-life [6]: 5.6 h; Ratio IC50 [8]: 1700; Ratio IC50 [9]: 120; half-life [10]: 4.9 h; clearance [12]: 3.33 mL/min/kg; bioavailability [13]: 42%; Ratio IC50 [15]: 160; clearance [16]: 25 mL/min/kg; half-life [17]: 2.5 h; clearance [19]: 1.67 mL/min/kg
2 | N#Cc1c(N)nc(N)nc1N[C@H](c1nc2cccc(Cl)c2c(=O)n1-c1cccnc1)C1CC1 | 0.5 |  | 3.6 |  |  |  |  | Drug degradation [20]: Active
3 | C[C@H](Nc1nc(N)nc(N)c1C#N)c1nc2cccc(F)c2c(=O)n1-c1cc(F)cc(F)c1 |  |  | 34 |  |  |  |  | Ratio IC50 [8]: 1900; Ratio IC50 [9]: 180; Ratio IC50 [15]: 650; half-life [21]: 34 h; Stabilty [22]: Stable
4 | CC[C@H](Nc1nc(N)nc(N)c1C#N)c1nc2c(F)ccc(Cl)c2c(=O)n1-c1cccnc1 | 2.8 | 1500 | 19 | 310 | 520 | 2 | 2 | Vd [3]: 0.3 L/kg; Vd [5]: 0.54 L/kg; clearance [12]: 2.17 mL/min/kg; bioavailability [13]: 37%; clearance [16]: 5 mL/min/kg
5 | C[C@H](Nc1nc(N)nc(N)c1C#N)c1nc2cccc(Cl)c2c(=O)n1-c1cncc(C2CC2)c1 |  | 10000 |  | 2600 | 2300 | 7 |  | 
6 | C[C@H](Nc1nc(N)nc(N)c1C#N)c1nc2cccc(Cl)c2c(=O)n1-c1cncc(C(F)(F)F)c1 |  | 10000 |  | 4800 | 1300 | 21 | 17 | 
7 | C[C@H](Nc1nc(N)nc(N)c1C#N)c1nc2c(Cl)cccc2c(=O)n1-c1cccnc1 |  | 3100 |  | 390 | 1100 | 5 |  | 
8 | C[C@H](Nc1nc(N)nc(N)c1C#N)c1nc2cccc(Cl)c2c(=O)n1-c1cncc(C#N)c1 |  | 8700 |  | 3100 | 700 | 4 | 13 | 
9 | Cc1c(F)cncc1-n1c([C@H](C)Nc2nc(N)nc(N)c2C#N)nc2cccc(Cl)c2c1=O (stereo in doubt; 28) |  | 10000 |  | 1750 | 6900 |  | 40 | 
10 | C[C@H](Nc1nc(N)nc(N)c1C#N)c1nc2c(F)ccc(Cl)c2c(=O)n1-c1cccnc1 | 2.8 | 770 | 19 | 46 | 51 | 0.5 |  | Vd [3]: 0.51 L/kg; Vd [5]: 3.2 L/kg; clearance [12]: 3.5 mL/min/kg; bioavailability [13]: 24%; degraded at 3 h [24]: 10%; clearance [16]: 26.7 mL/min/kg
11 | CC[C@H](Nc1nc(N)nc(N)c1C#N)c1nc2cccc(Cl)c2c(=O)n1-c1cccnc1 | 0.65 |  | 4.3 |  |  |  |  | Drug degradation [20]: Active
12 | C[C@H](Nc1nc(N)nc(N)c1C#N)c1nc2c(Cl)ccc(Cl)c2c(=O)n1-c1cccnc1 | 2.3 | 1300 | 15 | 76 | 330 | 0.9 |  | 
13 | C[C@H](Nc1nc(N)nc(N)c1C#N)c1nc2cccc(Cl)c2c(=O)n1-c1cncc(Cl)c1 |  | 8300 |  | 1200 | 1200 | 4 |  | 
14 | Cc1ncccc1-n1c([C@H](C)Nc2nc(N)nc(N)c2C#N)nc2cccc(Cl)c2c1=O (stereo in doubt; 23) | 3.1 | 1600 | 20 | 350 | 160 |  | 1.3 | Time [25]: > 3 h
15 | Cc1ccncc1-n1c([C@H](C)Nc2nc(N)nc(N)c2C#N)nc2cccc(Cl)c2c1=O (stereo in doubt; 25) | 3.5 | 880 | 23 | 21 | 70 |  |  | Time [25]: > 3 h
16 | Cc1ncccc1-n1c([C@H](C)Nc2nc(N)nc(N)c2C#N)nc2cccc(Cl)c2c1=O (stereo in doubt; 24) |  | 6800 |  | 440 | 650 |  |  | 
17 | Cc1ccncc1-n1c([C@H](C)Nc2nc(N)nc(N)c2C#N)nc2cccc(Cl)c2c1=O (stereo in doubt; 26) |  | 9700 |  | 370 | 1300 |  |  | 
18 | C[C@H](Nc1nc(N)nc(N)c1C#N)c1nc2cccc(Cl)c2c(=O)n1-c1cncc(F)c1 | 0.5 | 4300 | 3.6 | 740 | 150 | 1.2 | 1.7 | Ratio IC50 [15]: 430; Drug degradation [20]: Active
19 | C[C@H](Nc1nc(N)nc(N)c1C#N)c1nc2c(F)ccc(Cl)c2c(=O)n1-c1cncc(F)c1 | 2.9 | 3100 | 20 | 440 | 120 | 0.5 |  | Vd [3]: 0.96 L/kg; Vd [5]: 1.4 L/kg; clearance [12]: 5.17 mL/min/kg; bioavailability [13]: 46%; clearance [16]: 17.7 mL/min/kg
20 | C[C@H](Nc1nc(N)nc(N)c1C#N)c1nc2cccc(Cl)c2c(=O)n1-c1ccccc1 |  | 240 | 358 | 9.4 |  | 0.3 |  | Ratio IC50 [8]: 2200; Ratio IC50 [9]: 60; Ratio IC50 [15]: 80; half-life [21]: 358 h; Stabilty [22]: Stable
21 | C[C@H](Nc1nc(N)nc(N)c1C#N)c1nc2c(F)ccc(F)c2c(=O)n1-c1cccnc1 |  | 4020 |  | 770 | 940 | 11 |  | 
22 | COc1cncc(-n2c([C@H](C)Nc3nc(N)nc(N)c3C#N)nc3cccc(Cl)c3c2=O)c1 |  | 10000 |  | 3000 | 830 | 3 |  | 
23 | Cc1c(F)cncc1-n1c([C@H](C)Nc2nc(N)nc(N)c2C#N)nc2cccc(Cl)c2c1=O (stereo in doubt; 27) | 4.6 | 1200 | 30 | 120 | 25 |  | 0.3 | half-life [26]: 1750 h; Time [25]: > 3 h

Source: ChEMBL document CHEMBL4765230, “Discovery of Orally Efficacious Phosphoinositide 3-Kinase δ Inhibitors with Improved Metabolic Stability” (J Med Chem, 2016)
